Values after ≈ are worked out from the molar mass of the structure shown.

Data set [1] in a line: Aqueous solubility of the compound in 0.1 M sodium phosphate buffer at pH 7.4. The class given is physicochemical. An outline of the steps:
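Solubility determined in 0.1 M sodium phosphate buffer, pH 7.4, with 1% DMSO present.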

The target in data set [2] is T1, Bifunctional epoxide hydrolase 2 (Homo sapiens, UniProt P34913).
T1 sequence (P34913 whole entry): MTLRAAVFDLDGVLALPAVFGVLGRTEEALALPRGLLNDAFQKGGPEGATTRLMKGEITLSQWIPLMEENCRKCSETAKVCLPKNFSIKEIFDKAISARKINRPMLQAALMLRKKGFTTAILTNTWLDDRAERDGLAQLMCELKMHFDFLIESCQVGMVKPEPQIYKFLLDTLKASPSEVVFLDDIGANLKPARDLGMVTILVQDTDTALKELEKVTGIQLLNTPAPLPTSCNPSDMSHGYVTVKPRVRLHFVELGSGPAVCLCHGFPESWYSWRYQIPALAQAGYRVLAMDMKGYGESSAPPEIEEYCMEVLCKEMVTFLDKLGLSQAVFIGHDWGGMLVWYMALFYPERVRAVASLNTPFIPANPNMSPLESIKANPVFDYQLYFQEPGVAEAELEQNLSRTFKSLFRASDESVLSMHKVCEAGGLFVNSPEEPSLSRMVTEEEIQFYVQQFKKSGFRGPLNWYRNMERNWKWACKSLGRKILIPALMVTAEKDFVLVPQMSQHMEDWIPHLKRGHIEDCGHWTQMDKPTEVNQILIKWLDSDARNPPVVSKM
Briefly: Inhibition of recombinant human sEH expressed in baculovirus expression system using CMNPC as substrate preincubated for 5 mins followed by substrate addition measured for 10 mins by fluorescent based assay. An outline of the steps: (§1)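 Kinetic fluorescent assay giving IC50 values; each value is the mean of three separate experiments.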

Data set [3] addresses T2, Bifunctional epoxide hydrolase 2 (Rattus norvegicus, UniProt P80299).
T2 sequence (P80299 whole entry): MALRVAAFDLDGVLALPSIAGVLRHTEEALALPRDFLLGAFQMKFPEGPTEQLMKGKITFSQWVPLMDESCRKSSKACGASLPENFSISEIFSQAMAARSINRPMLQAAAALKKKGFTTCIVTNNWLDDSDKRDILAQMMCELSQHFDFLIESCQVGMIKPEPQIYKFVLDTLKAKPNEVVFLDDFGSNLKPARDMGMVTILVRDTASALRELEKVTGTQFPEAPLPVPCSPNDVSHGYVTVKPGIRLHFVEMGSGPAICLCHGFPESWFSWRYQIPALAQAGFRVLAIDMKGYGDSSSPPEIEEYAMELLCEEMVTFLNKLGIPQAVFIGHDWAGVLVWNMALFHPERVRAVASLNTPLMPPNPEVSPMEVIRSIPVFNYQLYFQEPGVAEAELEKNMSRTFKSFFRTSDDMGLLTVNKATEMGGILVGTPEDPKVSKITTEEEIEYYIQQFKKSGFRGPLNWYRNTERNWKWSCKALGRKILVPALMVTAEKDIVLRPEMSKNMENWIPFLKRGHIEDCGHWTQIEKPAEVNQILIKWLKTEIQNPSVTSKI
Briefly: Inhibition of rat sEH using CMNPC as substrate preincubated for 5 mins followed by substrate addition measured for 10 mins by fluorescent based assay. An outline of the steps:
as §1

Data set [4] has as its target T3, Bifunctional epoxide hydrolase 2 (Mus musculus, UniProt P34914).
T3 sequence (P34914 whole entry): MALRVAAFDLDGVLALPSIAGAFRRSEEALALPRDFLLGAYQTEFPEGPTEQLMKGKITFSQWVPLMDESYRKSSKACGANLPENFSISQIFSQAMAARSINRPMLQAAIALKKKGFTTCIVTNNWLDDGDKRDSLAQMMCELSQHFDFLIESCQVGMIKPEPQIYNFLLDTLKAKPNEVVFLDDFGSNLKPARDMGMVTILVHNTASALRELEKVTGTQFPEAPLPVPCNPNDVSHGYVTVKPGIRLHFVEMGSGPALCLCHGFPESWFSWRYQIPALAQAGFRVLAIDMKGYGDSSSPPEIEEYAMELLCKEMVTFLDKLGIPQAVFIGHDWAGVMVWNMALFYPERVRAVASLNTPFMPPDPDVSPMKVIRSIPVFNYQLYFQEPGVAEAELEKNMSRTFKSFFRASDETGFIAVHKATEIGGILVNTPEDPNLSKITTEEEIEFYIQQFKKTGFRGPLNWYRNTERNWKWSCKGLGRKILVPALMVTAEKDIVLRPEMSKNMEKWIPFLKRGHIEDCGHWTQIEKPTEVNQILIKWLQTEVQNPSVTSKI
Briefly: Inhibition of recombinant mouse sEH expressed in baculovirus expression system using CMNPC as substrate preincubated for 5 mins followed by substrate addition measured for 10 mins by fluorescent based assay. An outline of the steps: as §1

The solubility is how much of the substance goes into solution per volume. Low readings indicate little dissolved substance, high ones much dissolved substance. For orientation: IC50 means the concentration that gives 50% inhibition. The compound `CC(N=C(S)NCc1ccccc1)C12CC3CC(CC(C3)C1)C2` (stereo unspecified) yielded a solubility in data set [1] of 40 to 50 µM (≈ 13.1 to 16.4 µg/mL). Moreover, in data set [2], the IC50 was found to be 234 nM. Regarding `O=C(NCCCCNC(=O)NCC12CC3CC(CC(C3)C1)C2)NCC12CC3CC(CC(C3)C1)C2`, the solubility in data set [1] was 50 to 75 µM (≈ 23.5 to 35.3 µg/mL). `CC(NC(=O)NCCCCNC(=O)NC(C)C12CC3CC(CC(C3)C1)C2)C12CC3CC(CC(C3)C1)C2` (stereo unspecified) showed a solubility in data set [1] of 10 to 25 µM (≈ 4.99 to 12.5 µg/mL). In the case of `CC(NC(=O)NCCCCCCCCNC(=O)NC(C)C12CC3CC(CC(C3)C1)C2)C12CC3CC(CC(C3)C1)C2` (stereo unspecified), the solubility in data set [1] was 10 to 25 µM (≈ 5.55 to 13.9 µg/mL).

Compound `O=C(NCCCCCCCCNC(=O)NC1C2CC3CC(C2)CC1C3)NC1C2CC3CC(C2)CC1C3` (stereo unspecified) had a solubility in data set [1] of 5 to 10 µM (≈ 2.49 to 4.99 µg/mL).

In data set [1], `O=C(NC12CC3CC(CC(C3)C1)C2)NC12CC3CC(CC(C3)C1)C2` gave a solubility of 5 to 10 µM (≈ 1.64 to 3.29 µg/mL). Take `S=C(NCCCCNC(=S)NCC12CC3CC(CC(C3)C1)C2)NCC12CC3CC(CC(C3)C1)C2`: the solubility in data set [1] lay within 140 to 160 µM (≈ 70.4 to 80.5 µg/mL).

Compound `CC12CC3CC(C)(C1)CC(NC(=S)NC1C4CC5CC(C4)CC1C5)(C3)C2` (stereo unspecified) gave a solubility in data set [1] of 80 to 90 µM (≈ 29.8 to 33.5 µg/mL). In addition, the IC50 in data set [2] was found to be 152 nM. In the case of `S=C(Nc1ccc(C23CC4CC(CC(C4)C2)C3)cc1)NC12CC3CC(CC(C3)C1)C2`, the solubility in data set [1] lay within 30 to 40 µM (≈ 12.6 to 16.8 µg/mL). Further, the IC50 in data set [2] was found to be 1250 nM. The like results for `S=C(NCC12CC3CC(CC(C3)C1)C2)NC1C2CC3CC(C2)CC1C3` (stereo unspecified) were, in that order, 30 to 40 µM (≈ 10.8 to 14.3 µg/mL) and 902 nM. In the case of `Fc1ccc(NC(=S)NCC23CC4CC(CC(C4)C2)C3)cc1`, in data set [1], the solubility lay in the range of 150 to 175 µM (≈ 47.8 to 55.7 µg/mL). Moreover, the concentration for half-maximal inhibition (IC50) in data set [2] worked out at 159 nM. With `S=C(NCCCCCCCCNC(=S)NC1C2CC3CC(C2)CC1C3)NC1C2CC3CC(C2)CC1C3` (stereo unspecified), the solubility in data set [1] lay within 25 to 35 µM (≈ 13.3 to 18.6 µg/mL). `CC12CC3CC(C)(C1)CC(NC(=S)Nc1ccc(Cl)cc1)(C3)C2`: the IC50 in data set [2] was 1050 nM.

`S=C(NCCNC(=S)NC12CC3CC(CC(C3)C1)C2)NC12CC3CC(CC(C3)C1)C2` gave a solubility in data set [1] of 100 to 110 µM (≈ 44.7 to 49.1 µg/mL). In addition, in data set [2], the IC50 amounted to 987 nM.

As for `CC12CC3CC(C)(C1)CC(NC(=S)NC14CC5CC(CC(C5)C1)C4)(C3)C2`, the solubility in data set [1] was in the range of 30 to 40 µM (≈ 11.2 to 14.9 µg/mL). In addition, in data set [2], the half-inhibitory concentration (IC50) was determined as 16.1 nM. With `S=C(NCCc1ccccc1)NCC12CC3CC(CC(C3)C1)C2`, the solubility in data set [1] was 25 to 30 µM (≈ 8.21 to 9.86 µg/mL). Further, in data set [2], the half-maximal inhibitory concentration (IC50) stood at 133 nM. For the compound `S=C(NCCCCCCCCCCNC(=S)NC12CC3CC(CC(C3)C1)C2)NC12CC3CC(CC(C3)C1)C2`, in data set [1], the solubility is 35 to 45 µM (≈ 19.6 to 25.2 µg/mL). Besides, the results for the IC50 in data set [3], in data set [2] and in data set [4] were 44.4 nM, 15.3 nM and 59.5 nM, respectively.

`CC(NC(=S)Nc1cccc(F)c1)C12CC3CC(CC(C3)C1)C2` (stereo unspecified) yielded a solubility in data set [1] of 35 to 45 µM (≈ 11.6 to 15 µg/mL). Besides, in data set [2], the IC50 was found to be 451 nM. The like results for `S=C(Nc1ccc(C23CC4CC(CC(C4)C2)C3)cc1)Nc1ccc(C23CC4CC(CC(C4)C2)C3)cc1` were, in that order, 100 to 125 µM (≈ 49.7 to 62.1 µg/mL) and 15300 nM. For `S=C(NC1C2CC3CC(C2)CC1C3)NC12CC3CC(CC(C3)C1)C2` (stereo unspecified), in data set [1], the solubility is 60 to 70 µM (≈ 20.7 to 24.1 µg/mL). In addition, the IC50 in data set [2] amounted to 14.8 nM.

For `S=C(Nc1ccc(Cl)cc1)NC12CC3CC(CC(C3)C1)C2`, the IC50 in data set [2] is 34.7 nM. On to `CC12CC3CC(C)(C1)CC(NC(=S)Nc1ccc(F)cc1)(C3)C2`, for which, in data set [1], the solubility was 175 to 200 µM (≈ 58.2 to 66.5 µg/mL). Also, the IC50 in data set [2] amounted to 551 nM. The compound `S=C(NC12CC3CC(CC(C3)C1)C2)NC12CC3CC(CC(C3)C1)C2` had a solubility in data set [1] of 30 to 40 µM (≈ 10.3 to 13.8 µg/mL). Also, the 50% inhibitory concentration (IC50) in data set [2] is 11.2 nM.

In turn, `S=C(NCCc1ccccc1)NCCC12CC3CC(CC(C3)C1)C2` displayed a solubility in data set [1] of 60 to 80 µM (≈ 20.6 to 27.4 µg/mL). The IC50 in data set [2] amounted to 52 nM.
